ChEMBL document CHEMBL3259637, “Synthesis and antiproliferative effect of novel 4-thiazolidinone-, pyridine- and piperazine-based conjugates on human leukemic cells” (Eur J Med Chem, 2014)
Calls of active or inactive are those of the source. The calls are words filed in the database; no cut-off is given here.

Assays:
[1] = tested on: Jurkat; assay: Antiproliferative activity against human Jurkat cells after 48 to 72 hrs by trypan blue dye exclusion assay and MTT assay; assay type: functional, cell-based
[2] = Antiproliferative activity against human NALM6 cells after 48 to 72 hrs by trypan blue dye exclusion assay and MTT assay; assay type: functional, cell-based; conditions: NALM-6
[3] = tested on: K562; assay: Antiproliferative activity against human K562 cells after 48 to 72 hrs by trypan blue dye exclusion assay and MTT assay; assay type: functional, cell-based
[4] = Cell cycle arrest in human NALM6 cells assessed as accumulation at G2/M phase at 20 uM after 48 hrs by propidium iodide staining based flow cytometry; assay type: functional; conditions: NALM-6
In short: (§1)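 Nalm6 cells (about 0.75 × 10⁵ cells/ml) were treated at 5, 10 and 20 µM for 48 h, with a DMSO vehicle control. Cells were PBS-washed, treated with RNase (50 µg/ml), stained with propidium iodide and analysed by flow cytometry (488 nm excitation, 560/670 emission). At least 10,000 cells per sample; subG1, G1, S and G2/M fractions scored. Two independent experiments.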

[5] = Cell cycle arrest in human NALM6 cells assessed as change in cell cycle distribution at 5 to 10 uM after 48 hrs by propidium iodide staining based flow cytometry; assay type: functional; conditions: NALM-6; in short: as §1
[6] = Cell cycle arrest in human NALM6 cells assessed as change in cell cycle distribution after 48 hrs by propidium iodide staining based flow cytometry; assay type: functional; conditions: NALM-6; in short: as §1
[7] = Cell cycle arrest in human NALM6 cells assessed as accumulation at subG1 phase at 20 uM after 48 hrs by propidium iodide staining based flow cytometry; assay type: functional; conditions: NALM-6; in short: as §1
[8] = tested on: NALM-6; assay: Induction of cell death in human NALM6 cells assessed as mitochondrial membrane potential depolarization after 48 hrs by JC1 staining based flow cytometry; assay type: functional
In short: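 Nalm6 cells were exposed to 5, 10 and 20 µM for 48 h, then loaded with JC-1 (0.5 µM) at 37°C for 30 min and PBS-washed. Flow cytometry used 488 nm excitation, reading emission at 530/630 and 580/610 nm on 10,000 cells. The ratio of red to green fluorescent cells was reported. 2,4-DNP was the positive control and DMSO the vehicle control.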

| IC50 [1] | IC50 [3] | SMILES | IC50 [2] | Activity [4] | Activity [5] | Activity [6] | Activity [7] | Activity [8] |
| --- | --- | --- | --- | --- | --- | --- | --- | --- |
| > 100 µM | > 100 µM | COC(=O)c1ccc(C2SCC(=O)N2c2ccc(N3CCN(Cc4cccc(C)c4)CC3)cn2)c(OC)c1 (stereo not given) | 27.3 µM |  |  |  |  |  |
| 19.3 µM | 15.2 µM | COC(=O)c1ccc(C2SCC(=O)N2c2ccc(N3CCNCC3)cn2)c(OC)c1 (stereo not given) | 9.71 µM | Active | Active | Dose-dependent effect | Active | Dose-dependent effect |
| 52.9 µM | 65.6 µM | COC(=O)c1ccc(C2SCC(=O)N2c2ccc(N3CCN(S(=O)(=O)c4ccccc4)CC3)cn2)c(OC)c1 (stereo not given) | 48.4 µM |  |  |  |  |  |
| 78.3 µM | > 100 µM | COC(=O)c1ccc(C2SCC(=O)N2c2ccc(N3CCN(S(=O)(=O)c4ccc(F)cc4)CC3)cn2)c(OC)c1 (stereo not given) | > 100 µM |  |  |  |  |  |
| 54 µM | 65.2 µM | COC(=O)c1ccc(C2SCC(=O)N2c2ccc(N3CCN(S(=O)(=O)c4ccc([N+](=O)[O-])cc4)CC3)cn2)c(OC)c1 (stereo not given) | > 100 µM |  |  |  |  |  |
| 45.2 µM | 54.5 µM | COC(=O)c1ccc(C2SCC(=O)N2c2ccc(N3CCN(S(=O)(=O)c4ccc(OC)cc4)CC3)cn2)c(OC)c1 (stereo not given) | 29.4 µM |  |  |  |  |  |
| > 100 µM | > 100 µM | COC(=O)c1ccc(C2SCC(=O)N2c2ccc(N3CCN(S(=O)(=O)c4cc(Cl)ccc4Cl)CC3)cn2)c(OC)c1 (stereo not given) | 27.4 µM |  |  |  |  |  |
| > 100 µM | 53.5 µM | COC(=O)c1ccc(C2SCC(=O)N2c2ccc(N3CCN(S(=O)(=O)c4c(C)cc(C)cc4C)CC3)cn2)c(OC)c1 (stereo not given) | > 100 µM |  |  |  |  |  |
| 0.0045 µM |  | CC(=O)O[C@H]1C(=O)[C@@]2(C)[C@H]([C@H](OC(=O)c3ccccc3)[C@]3(O)C[C@H](OC(=O)[C@H](O)[C@@H](NC(=O)c4ccccc4)c4ccccc4)C(C)=C1C3(C)C)[C@]1(OC(C)=O)CO[C@@H]1C[C@@H]2O [PACLITAXEL] | 0.0041 µM |  |  |  |  |  |
| 61 µM | > 100 µM | COC(=O)c1ccc(C2SCC(=O)N2c2ccc(N3CCN(Cc4ccc(Cl)c(Cl)c4)CC3)cn2)c(OC)c1 (stereo not given) | > 100 µM |  |  |  |  |  |
| 41 µM | > 100 µM | COC(=O)c1ccc(C2SCC(=O)N2c2ccc(N3CCN(Cc4cc(OC)c(OC)c(OC)c4)CC3)cn2)c(OC)c1 (stereo not given) | > 100 µM |  |  |  |  |  |
| 37.4 µM | 68.7 µM | COC(=O)c1ccc(C2SCC(=O)N2c2ccc(N3CCN(Cc4cccc([N+](=O)[O-])c4)CC3)cn2)c(OC)c1 (stereo not given) | > 100 µM |  |  |  |  |  |
